ChEMBL document CHEMBL1152452, “Modifications incorporated in CpG motifs of oligodeoxynucleotides lead to antagonist activity of toll-like receptors 7 and 9” (2009)
The source made the active and inactive calls.

Tests used:
Mus musculus [1] = assay: Immunostimulatory activity in C57BL/6 mouse assessed as induction of IL12 level in serum at 2 mg/kg, sc after 2 hrs by sandwich ELISA; assay type: functional, organism-based; set-up: dose 2 mg/kg
How it was run: (§1)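 Female C57BL/6 mice, 5–6 weeks old, n = 3, received a single 2 mg/kg subcutaneous ODN injection in the right flank. Blood was taken by retro-orbital bleeding 2 h later. Naive mice served as baseline. Representative of three experiments.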

Mus musculus [2] = assay: Immunostimulatory activity in C57BL/6 mouse assessed as induction of MCP1 level in serum at 2 mg/kg, sc after 2 hrs by Luminex multiplex assay; assay type: functional, organism-based; set-up: dose 2 mg/kg; how it was run: as §1
[3] = target: T1, Toll-like receptor 9 (Mus musculus) (UniProt Q9EQU3); assay: Activation of mouse TLR9 expressed in HEK293 cells assessed as NF-kappaB level at 0.3 ug/mL after 18 hrs by reporter gene assay; assay type: cell-based
T1 sequence (whole entry): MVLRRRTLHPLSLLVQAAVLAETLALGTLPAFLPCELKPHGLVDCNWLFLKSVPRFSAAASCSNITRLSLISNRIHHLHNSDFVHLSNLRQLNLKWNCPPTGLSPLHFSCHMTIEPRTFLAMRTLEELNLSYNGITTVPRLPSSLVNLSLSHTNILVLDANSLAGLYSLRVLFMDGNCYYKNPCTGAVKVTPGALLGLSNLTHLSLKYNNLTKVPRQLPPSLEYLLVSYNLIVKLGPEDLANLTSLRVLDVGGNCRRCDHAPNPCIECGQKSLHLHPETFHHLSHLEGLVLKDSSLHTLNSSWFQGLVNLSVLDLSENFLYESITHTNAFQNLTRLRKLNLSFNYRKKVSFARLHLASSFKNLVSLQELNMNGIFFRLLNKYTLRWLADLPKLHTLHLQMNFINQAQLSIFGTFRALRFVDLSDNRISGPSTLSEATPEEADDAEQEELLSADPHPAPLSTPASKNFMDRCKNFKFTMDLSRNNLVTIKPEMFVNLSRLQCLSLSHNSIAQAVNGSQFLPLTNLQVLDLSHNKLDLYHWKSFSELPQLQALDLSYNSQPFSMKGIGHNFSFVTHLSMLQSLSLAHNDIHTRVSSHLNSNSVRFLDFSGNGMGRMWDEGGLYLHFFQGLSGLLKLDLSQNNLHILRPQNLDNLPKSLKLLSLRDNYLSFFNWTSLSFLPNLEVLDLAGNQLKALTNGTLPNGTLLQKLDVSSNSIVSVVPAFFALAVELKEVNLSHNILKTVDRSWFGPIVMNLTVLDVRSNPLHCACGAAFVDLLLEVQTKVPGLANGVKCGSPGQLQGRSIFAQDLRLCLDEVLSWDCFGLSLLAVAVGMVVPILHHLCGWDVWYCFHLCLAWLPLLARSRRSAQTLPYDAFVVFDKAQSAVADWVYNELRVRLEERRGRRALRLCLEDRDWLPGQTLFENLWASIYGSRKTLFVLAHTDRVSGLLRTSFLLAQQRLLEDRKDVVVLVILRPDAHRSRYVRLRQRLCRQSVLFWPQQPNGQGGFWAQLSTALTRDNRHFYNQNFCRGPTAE
How it was run: (§2)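 HEK293 cells stably expressing mouse TLR9 were transiently transfected with a SEAP reporter for 6 h, then stimulated with ODN at 0.1, 0.3 or 1 μg/mL for 18 h. Reporter expression is given as fold change in NF-κB activity over medium. Representative of two independent experiments.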

Mus musculus [4] = assay: Immunostimulatory activity in C57BL/6 mouse assessed as induction of TNFalpha level in serum at 2 mg/kg, sc after 2 hrs by Luminex multiplex assay; assay type: functional, organism-based; set-up: dose 2 mg/kg; how it was run: as §1
Mus musculus [5] = assay: Immunostimulatory activity in C57BL/6 mouse assessed as induction of KC level in serum at 2 mg/kg, sc after 2 hrs by Luminex multiplex assay; assay type: functional, organism-based; set-up: dose 2 mg/kg; how it was run: as §1
[6] = target: T1, Toll-like receptor 9 (Mus musculus); assay: Activation of mouse TLR9 expressed in HEK293 cells assessed as NF-kappaB level at 1 ug/mL after 18 hrs by reporter gene assay; assay type: cell-based; how it was run: as §2
Splenocyte [7] = assay: Immunostimulatory activity in C57BL/6 mouse splenocytes assessed as induction of IL6 secretion after 24 hrs by sandwich ELISA; assay type: functional, cell-based
How it was run: (§3)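 C57BL/6 splenocytes (mice 5–8 weeks) at 5 × 10^6 cells/mL in RPMI complete medium. ODNs dissolved in PBS were added and the cells incubated at 37 °C for 24 h. Supernatant IL-12 or IL-6 was measured by sandwich ELISA. Runs were done two or three times, in duplicate per concentration.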

Splenocyte [8] = assay: Immunostimulatory activity in C57BL/6 mouse splenocytes assessed as induction of IL12 secretion after 24 hrs by sandwich ELISA; assay type: functional, cell-based; how it was run: as §3
Mus musculus [9] = assay: Immunostimulatory activity in C57BL/6 mouse assessed as induction of IL10 level in serum at 2 mg/kg, sc after 2 hrs by Luminex multiplex assay; assay type: functional, organism-based; set-up: dose 2 mg/kg; how it was run: as §1
Mus musculus [10] = assay: Immunostimulatory activity in C57BL/6 mouse assessed as induction of MIP-1alpha level in serum at 2 mg/kg, sc after 2 hrs by Luminex multiplex assay; assay type: functional, organism-based; set-up: dose 2 mg/kg; how it was run: as §1
[11] = target: T1, Toll-like receptor 9 (Mus musculus); assay: Activation of mouse TLR9 expressed in HEK293 cells assessed as NF-kappaB level at 0.1 ug/mL after 18 hrs by reporter gene assay; assay type: cell-based; how it was run: as §2
J774 = assay: Activation of NF-kappaB in mouse J774 cells at 0.5 ug/ml after 1 hr by EMSA; assay type: cell-based
How it was run: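 Murine J774 macrophages in DMEM with 10% FBS and antibiotics, plated at 5×10^6 cells/well. ODNs were given alone or together for 1 h. For inhibition, the agonist ODN at 0.5 μg/mL was co-incubated with the modified ODN at 2.5 μg/mL. Nuclear extracts were resolved by EMSA on native polyacrylamide gels and read by autoradiography.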

Measured: Activity

Cc1cn([C@H]2C[C@H](OP(=O)(S)OC[C@H]3O[C@@H](n4ccc(N)nc4=O)C[C@@H]3OP(=O)(S)OC[C@H]3O[C@@H](n4cc(C)c(=O)[nH]c4=O)C[C@@H]3OP(=O)(S)OC[C@H]3O[C@@H](n4cnc5c(=O)[nH]c(N)nc54)C[C@@H]3OP(=O)(S)OC[C@H]3O[C@@H](n4cc(C)c(=O)[nH]c4=O)C[C@@H]3O)[C@@H](COP(=O)(S)O[C@H]3C[C@H](n4ccc(N)nc4=O)O[C@@H]3COP(=O)(S)O[C@H]3C[C@H](n4cc(C)c(=O)[nH]c4=O)O[C@@H]3COP(=O)(S)O[C@H]3C[C@H](n4cc(C)c(=O)[nH]c4=O)O[C@@H]3COP(=O)(S)O[C@H]3C[C@H](n4cnc5c(=O)[nH]c(N)nc54)O[C@@H]3COP(=O)(S)O[C@H]3C[C@H](n4ccc(N)nc4=O)O[C@@H]3COP(=O)(S)O[C@H]3C[C@H](n4cnc5c(N)ncnc54)O[C@@H]3COP(=O)(S)O[C@H]3C[C@H](n4cnc5c(=O)[nH]c(N)nc54)O[C@@H]3COP(=O)(S)O[C@H]3C[C@H](n4cc(C)c(=O)[nH]c4=O)O[C@@H]3COP(=O)(S)O[C@H]3C[C@H](n4ccc(N)nc4=O)O[C@@H]3COP(=O)(S)O[C@H]3C[C@H](n4cc(C)c(=O)[nH]c4=O)O[C@@H]3COP(=O)(S)O[C@H]3C[C@H](n4cnc5c(N)ncnc54)O[C@@H]3COP(=O)(S)O[C@H]3C[C@H](n4cc(C)c(=O)[nH]c4=O)O[C@@H]3COP(=O)(S)O[C@H]3C[C@H](n4ccc(N)nc4=O)O[C@@H]3CO)O2)c(=O)[nH]c1=O (some centres not stated)
active: Mus musculus [1] | Mus musculus [2] | [3] | Mus musculus [4] | Mus musculus [5] | [6] | Splenocyte [7] Dose-dependent effect | Splenocyte [8] Dose-dependent effect | Mus musculus [9] | Mus musculus [10] | [11] | J774
